Assay [1] has as its target T1, Tyrosine-protein phosphatase non-receptor type 11 (Homo sapiens, UniProt Q06124).
T1 sequence (Q06124 whole entry): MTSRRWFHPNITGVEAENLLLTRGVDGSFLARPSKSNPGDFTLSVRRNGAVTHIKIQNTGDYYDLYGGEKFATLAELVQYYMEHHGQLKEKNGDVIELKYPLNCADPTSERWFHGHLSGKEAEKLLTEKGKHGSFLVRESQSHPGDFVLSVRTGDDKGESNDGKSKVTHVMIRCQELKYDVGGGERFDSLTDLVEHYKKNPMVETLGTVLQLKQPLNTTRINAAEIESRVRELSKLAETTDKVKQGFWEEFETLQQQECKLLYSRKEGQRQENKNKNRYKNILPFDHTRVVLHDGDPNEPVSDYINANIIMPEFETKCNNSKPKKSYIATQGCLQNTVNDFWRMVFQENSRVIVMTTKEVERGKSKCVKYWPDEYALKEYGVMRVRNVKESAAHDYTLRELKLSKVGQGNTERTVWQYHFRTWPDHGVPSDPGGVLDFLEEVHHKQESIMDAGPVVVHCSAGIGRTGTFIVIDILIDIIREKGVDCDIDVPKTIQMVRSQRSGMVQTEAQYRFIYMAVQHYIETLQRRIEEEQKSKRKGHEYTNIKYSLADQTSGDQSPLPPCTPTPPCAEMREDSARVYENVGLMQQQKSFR
As to the kind of experiment: Inhibition of SHP-2 (unknown origin).

For assay [2], the target named is T2, Tyrosine-protein phosphatase non-receptor type 1 (Rattus norvegicus) (UniProt P20417).
T2 sequence (whole entry): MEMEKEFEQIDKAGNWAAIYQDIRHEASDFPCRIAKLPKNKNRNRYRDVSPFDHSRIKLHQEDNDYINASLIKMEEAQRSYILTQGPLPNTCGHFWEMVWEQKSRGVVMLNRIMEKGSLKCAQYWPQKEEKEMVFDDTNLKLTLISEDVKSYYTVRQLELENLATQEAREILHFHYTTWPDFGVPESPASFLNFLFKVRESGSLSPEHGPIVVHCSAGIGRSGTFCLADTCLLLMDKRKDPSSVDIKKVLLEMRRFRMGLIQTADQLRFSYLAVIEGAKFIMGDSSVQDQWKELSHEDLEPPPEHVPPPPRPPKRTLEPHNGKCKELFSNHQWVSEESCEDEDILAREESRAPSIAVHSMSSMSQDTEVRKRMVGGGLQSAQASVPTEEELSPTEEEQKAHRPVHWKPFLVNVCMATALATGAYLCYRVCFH
As to the kind of experiment: Inhibition of PTP1B in rat L6 cells assessed as insulin-stimulated 2-deoxy-[3H]-deoxy-glucose uptake preincubated for 2 hrs followed by insulin challenge for 30 mins. It counts as cell-based. Summed up: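 Differentiated L6 myotubes were serum-starved 2 h, treated with compound, then stimulated with 10 nM insulin for 30 min. Cells were washed in HEPES-buffered saline, pH 7.4, and incubated 15 min with 2-deoxy-[3H]-glucose. After ice-cold PBS washes they were lysed in 0.1% Triton X-100 and radioactivity was counted. Data are averages of at least three independent replicates.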

Assay [3] concerns the target T2, Tyrosine-protein phosphatase non-receptor type 1 (Rattus norvegicus). As to the kind of experiment: Inhibition of PTP1B in rat L6 cells assessed as insulin-induced Akt phosphorylation at 20 uM preincubated for 2 hrs followed by insulin challenge for 10 mins by Western blotting analysis in presence of wortmannin. The class given is cell-based. The gist of the method:
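Differentiated L6 myotubes were pretreated with 250 nM wortmannin to block PI3K. They then received 20 μM compound for 2 h and were stimulated with or without 10 nM insulin. Akt phosphorylation was read by immunoblot of lysates with anti-phospho-Akt (Ser473).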
A general note: Immunoblotting shows a protein as a band on a membrane.

Molecules are shown by their SMILES. The source made the active and inactive calls. The calls are words filed in the database; no cut-off is given here.

In assay [1], `O=C(CCc1c[nH]c2ccccc12)N[C@@H](Cc1ccc(OCc2ccccc2)cc1)c1nc(C(=O)Nc2cc(F)ccc2C(=O)O)c(-c2ccccc2)s1` displayed a half-inhibitory concentration (IC50) of 9.89 µM. Moreover, the inhibition entry in assay [2] is “Dose-dependent effect”. In addition, in assay [3], the inhibition entry is “inactive”.

The term IC50 denotes the concentration at which inhibition is half-maximal. A low value points to inhibition by little substance.

The values are drawn from ChEMBL document CHEMBL2434820, “Design, synthesis, and biological evaluation of novel 2-ethyl-5-phenylthiazole-4-carboxamide derivatives as protein tyrosine phosphatase 1B inhibitors with improved cellular efficacy” (Eur J Med Chem, 2013).
